From PubChem BioAssay AID624466 (The Scripps Research Institute Molecular Screening Center, 2012)
Out of some 360,000 compounds screened, about 5,400 (1.5%) were called active. The sample holds actives, similar compounds and a random draw of the others, so the mix is not that of the screen. A number with no mark means an inactive call.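 Rule for the calls: active = inhibition above a per-plate cutoff, the mean inhibition of test compounds on that plate plus 3 SD (cut at about 49% in these data); inactive = the rest.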

Each compound was assayed against Trace amine-associated receptor 1 (Homo sapiens) (UniProt Q96RJ0) (assay: human TAAR1 antagonists, primary screen, Fluo-8 calcium fluorescence, CHO RD-HGA16 cells (AID 624466;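 note: 0% = DMSO plus EC80 beta-PEA response and 100% = DMSO alone without agonist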)). Details: CHO RD-HGA16 TAAR1, Fluo-8 calcium fluorescence, antagonist; at 3 µM; stronger effect = higher value.
Procedure, shortened: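 test system = CHO RD-HGA16 cells bearing hTAAR1 | replication = singlicate | controls = DMSO-only wells and EC80 β-PEA-stimulated wells | reagent = EC80 β-phenethylamine stimulus | read-out basis = percent inhibition of PEA-evoked calcium signal, max/basal emission ratio | schedule = seeding 17-24 h prior, 75-min 37 °C, 30-min RT dye loading | signal = kinetic Fluo-8 calcium fluorescence measurement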

Chain of Trace amine-associated receptor 1 (Homo sapiens) (Q96RJ0 whole entry, looked up): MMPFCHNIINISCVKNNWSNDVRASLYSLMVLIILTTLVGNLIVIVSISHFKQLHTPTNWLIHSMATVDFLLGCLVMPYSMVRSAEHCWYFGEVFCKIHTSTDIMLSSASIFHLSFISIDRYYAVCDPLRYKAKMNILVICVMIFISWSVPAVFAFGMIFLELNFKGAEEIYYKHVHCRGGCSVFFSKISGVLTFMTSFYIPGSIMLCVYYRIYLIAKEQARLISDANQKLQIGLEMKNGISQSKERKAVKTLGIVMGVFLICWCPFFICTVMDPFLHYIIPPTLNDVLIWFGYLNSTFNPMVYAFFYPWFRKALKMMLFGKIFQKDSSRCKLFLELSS

Row | SMILES | inhibition
1 | CCOc1ccc(N2CC(C(=O)NCc3ccccn3)CC2=O)cc1 (centres undefined) | -11.4%
2 | O=[N+]([O-])c1cc([N+](=O)[O-])c2cccnc2c1O | 2.43%
3 | COc1cc(OC)c2c(c1)OC(=O)CC2c1cc(OC)c(OC)c(OC)c1 (centres undefined) | -6.82%
4 | COc1ccc(C(C(=O)Nc2c(C)cccc2C)N2CCN(c3ccc(C)cc3)CC2)cc1 (centres undefined) | -16.4%
5 | COc1cccc(-c2cc(CNC(=O)[C@@H](Cc3ccccc3)NC(=O)[C@H]3O[C@@H](n4cnc(C(N)=O)n4)[C@H](O)[C@@H]3O)no2)c1 | -23.1%
6 | CSC(=S)N/N=C/c1c[nH]c2ccccc12 | 88.6% (active)
7 | COc1ccc(C(=O)C(C)OC(=O)c2cccc(S(=O)(=O)Nc3c(C)n(C)n(-c4ccccc4)c3=O)c2)cc1 (centres undefined) | -15.1%
8 | Nc1[nH]c(C(=O)c2ccc(Br)cc2)c(-c2ccc3c(c2)OCO3)c1C(=O)NCCc1c[nH]c2ccccc12 | -6.65%
9 | NCCCNC(=S)NCCCN(Cc1ccc(Cl)cc1)c1ccc(Br)cn1 | 0.12%
10 | Cc1ccc(F)cc1S(=O)(=O)Nc1cccc(C(=O)N2CCCC(C(N)=O)C2)c1 (centres undefined) | -13.3%
11 | COC(=O)C[C@H]1C=C[C@@H](NS(=O)(=O)c2ccc(C)cc2)[C@@H](CO)O1 | -21.2%
12 | Cc1noc(C)c1S(=O)(=O)N(CC(=O)NCc1ccc(Cl)cc1)c1ccc2c(c1)OCO2 | -0.54%
13 | O=C1[C@@H](c2ccccc2)[C@@H](c2ccccc2)N1c1ccccc1 | -22.7%
14 | Cc1cc(OCC(=O)NC2CCN(C)CC2)ccc1[N+](=O)[O-] | -21.6%
15 | COc1ccccc1CC1(C)C(=O)Nc2ccc(OC(F)(F)F)cc21 (centres undefined) | -12.2%
16 | FC(F)Oc1ccc(NC(=S)NCc2ccco2)cc1Cl | 36.8%
17 | O=C(NC1CCCC1)C1c2ccccc2OCC(=O)N1CC(F)(F)F (centres undefined) | 4.73%
18 | CC(=O)N1Cc2cc(C(=O)NCc3cccc(F)c3)nc(-c3cccc(C4=CCCC4)c3)c2[C@H]1CCO | -5.18%
19 | CC(=O)OC[C@@H]1CN(Cc2ccccc2)C[C@H](n2cnc3c(NCc4ccco4)ncnc32)O1 | -4.46%
20 | Cc1ccccc1NC(=O)Cc1nc(COC(=O)c2cccnc2Cl)cs1 | 10.4%
21 | CC(C)N(C)C(=O)CCc1nnc(CCc2c[nH]c3ccccc23)o1 | -0.9%
22 | O=C(NN=Cc1ccco1)C(=O)Nc1ccc(Cl)c([N+](=O)[O-])c1 | 8.28%
23 | NS(=O)(=O)c1ccc(CNC(=O)c2cccc(S(=O)(=O)N3CCc4ccccc43)c2)cc1 | -6.37%

Row | SMILES | inhibition
24 | Nc1ccn([C@@H]2O[C@H](C(=O)N[C@H]3CCCCNC3=O)[C@@H](O)[C@H]2O)c(=O)n1 | 21.5%
25 | CSc1ccc(Oc2cccc3c2S(=O)(=O)N([C@H](C)c2ccccc2)C[C@@H](COCc2ccccc2)O3)cc1C | 5.23%
26 | CN(C)c1ccc(C=NCCc2ccc(S(N)(=O)=O)cc2)cc1 | -1.3%
27 | CCOC(=O)N(Cc1ccccc1)C1CC1 | 2.44%
28 | Cn1nccc1/C=N\NC(=O)c1ccc(Cl)cc1 | -23%
29 | Cc1cccc(NC(=O)c2nc[nH]c2C(=O)NCC(=O)OCc2ccccc2)c1 | 64% (active)
30 | NC(=O)C1CCN(C(=O)c2ccc(F)c(S(=O)(=O)N3CCOCC3)c2)CC1 | 6.75%
31 | CC(C)(C)C(=O)c1c(N)[nH]c(C(=O)c2ccccc2)c1-c1ccc(F)cc1 | 2.74%
32 | COc1ccc2sc(-c3ccc(S(C)(=O)=O)cc3)c(-c3ccc(C(N)=O)cc3)c2c1 | 50.5% (active)
33 | C=CCC[C@@H](Cc1ccc(F)cc1)C(=O)OC[C@@H](C)NC(=O)[C@H](CC=C)CC(=O)N(CCO)Cc1ccccc1 | 46.1%
34 | COc1ccc(CCNc2nc(C)cc(C)n2)cc1OC | -1.79%
35 | O=C(CSc1nc2cccc(F)c2c(=O)n1-c1ccccc1)Nc1ccc2c(c1)CCC2 | -17.1%
36 | O=C(NNC(=S)NC(=O)c1cn(-c2ccccc2)nc1-c1ccccc1)c1ccncc1 | 49.8% (active)
37 | CSc1ccccc1C(=O)NCc1ccccc1 | 3.42%
38 | Cc1ccc(SCC(=O)c2cc(C)c(OC(=S)N(C)C)c(C)c2)cc1 | 57% (active)
39 | C=CCn1c(SCc2cccc(F)c2)nc2cc(C(=O)N3CCC(C(N)=O)CC3)ccc2c1=O | 62.7% (active)
40 | COC(=O)[C@@]1(Sc2ccc(C)cc2)CC(=O)N(c2cccc(SC)c2)[C@@H]1c1ccccc1 | 67.8% (active)
41 | CC(=N\NC(=O)c1cc(Br)ccc1O)/C(=N/O)C(=O)Nc1ccccc1 | -8.22%
42 | CCN(CC(=O)NCc1ccco1)S(=O)(=O)c1ccc(F)cc1 | -11.9%
43 | O=C(CSc1nc2ccccc2c(=O)n1CCCO)N1CCc2ccccc21 | -4.55%
44 | COc1ccc(-c2[nH]ncc2/C=N/NC(=O)c2cc(Br)ccc2O)c(OC)c1 | -4.36%
45 | COc1cc(SC#N)ccc1N=Cc1c(C)[nH]n(-c2ccc(C)cc2)c1=O | 87.5% (active)
46 | C=CCNC(=O)c1cc2nc(C3CC3)cc(C(F)F)n2n1 | 7.57%

Row | SMILES | inhibition
47 | Cn1c(=O)c2ccccc2n(CC(=O)Nc2ccc3c(c2)OCCO3)c1=O | -4.86%
48 | CC(=O)n1cc([C@@H]2C=C(C(=O)N3CCN(Cc4ccc5c(c4)OCO5)CC3)O[C@H](OCc3ccc(CO)cc3)C2)c2ccccc21 | 49.4% (active)
49 | COc1ccc(-c2cc(C(=O)Nc3ccccc3O)c3ccccc3n2)cc1 | 86.9% (active)
50 | CN1CCN(C(=O)c2ccc(NC(=O)c3ccc(Br)o3)cc2)CC1 | -4.9%
51 | Cc1cc2nc(-c3ccc(F)cc3)c(Cc3ccsc3)n2c(C)c1Br | -3.77%
52 | COc1ccc(CNS(=O)(=O)c2cc(Br)ccc2Br)cc1 | -2.96%
53 | COc1ccccc1C(=O)Nc1ccc(C)c(S(=O)(=O)N2CCCCC2)c1 | 35.1%
54 | COC(=O)[C@]12CCCCC=C1N(Cc1ccco1)C(=O)[C@H](CC(=O)NCCCCc1ccccc1)C2 | 12.7%
55 | CSc1ccc(/C=N/NC(=O)c2cccc(Cl)c2)cc1 | 8.63%
56 | CCOc1cc(-c2nc3cc(C)ccn3c2NCC2CCCO2)ccc1O (centres undefined) | 24.7%
57 | COc1cccc(-c2cnc3c(NC(C)=O)cc(-c4cc(F)ccc4OC)cn23)c1 | 56.7% (active)
58 | Cc1nc2c(C(=O)NCc3cccs3)cnn2c(C)c1Cc1ccc(F)cc1 | 9.05%
59 | COc1cccc(-c2cnc3c(NC(C)=O)cc(-c4cccc(NC(C)=O)c4)cn23)c1 | 33.8%
60 | COc1ccc(NC(=O)CN(C)C(=O)c2cc(C)oc2C)cc1 | -28%
61 | COc1ccc(CNC(=O)CN2C(=O)c3ccccc3S2(=O)=O)cc1 | 17.9%
62 | CCCCn1c(SCc2ncc(-c3ccccc3)o2)nc2cc(S(N)(=O)=O)ccc21 | 63.4% (active)
63 | O=C(NCCN1C(=O)S/C(=C\c2cccnc2)C1=O)c1cccc(OC(F)F)c1 | 7.53%
64 | Cc1nn(-c2ccccc2)c(C)c1NC(=O)COC(=O)c1cc(Cl)ccc1O | 68.3% (active)
65 | CCCN1C(=O)c2[nH]nc(-c3ccccc3)c2C1c1ccccc1 (centres undefined) | -18.5%
66 | COc1ccc(S(=O)(=O)Nc2ccc3c(c2)C(=O)N([C@H](C)CO)C[C@H](C)[C@@H](CN(C)C)OCCCC[C@H](C)O3)cc1 | -3.5%
67 | C=CCN1C(=O)C2(OCCCO2)c2cccc(Cl)c21 | 3.13%
68 | COc1cccc(-c2nnc(N(C)C(=O)c3ccno3)s2)c1 | 8.59%
69 | CCCCc1c(-c2ccc(Br)cc2)ncn1CCc1ccccc1OC | 28.2%

Row | SMILES | inhibition
70 | CCOc1ccc(NC(=O)[C@H](C)NC(=O)C2CC(=O)N(c3ccc(OC)cc3)C2)cc1 (some centres undefined) | -34.6%
71 | Cc1cc2c(nc1C)CCCN2C | 0.43%
72 | COc1ccc(NC(=O)[C@H](NC(=O)[C@@H]2Cc3ccccc3CN2)c2ccccc2)cc1 | -18%
73 | COc1ccc(S(=O)(=O)N(CC(=O)N/N=C/c2ccc(C(=O)O)cc2)Cc2ccccc2)cc1OC | -28.3%
74 | COc1ccc(NC(=O)CN(C)C(=O)c2cc(-c3ccc(C)o3)nc3ccccc23)cc1 | 54.9% (active)
75 | COc1ccc(C(=O)NCC[N+](C)(C)C)cc1 | -19.6%
76 | O=C(C1=C[C@H](C2CC2)C[C@H](OCc2ccc(CO)cc2)O1)N1CCN(Cc2ccccc2)CC1 | 1.78%
77 | CC(=O)C12CC(C)=C(C)CC1CC1C3CCC4=CC(=O)CCC4(C)C3CCC12C (centres undefined) | -34.7%
78 | COC(=O)COc1ccc(S(=O)(=O)N2CCOCC2)cc1 | -11.5%
79 | CC(C)c1cccc(-c2csc(C(O)c3ccccc3)n2)c1 (centres undefined) | 17.5%
80 | CC(C)N(Cc1ccccc1)C(=O)COC(=O)c1ccccc1SCC(=O)N1CCCC1 | 64% (active)
81 | c1ccc2c(c1)CCc1snnc1-2 | -2.49%
82 | CCOc1ccc(-n2cnc3c(=O)[nH]c(N)nc32)cc1 | 0.45%
83 | Cc1cc(OCCCN2CCN(Cc3ccccc3)CC2)ccc1[N+](=O)[O-] | -20.9%
84 | COCOCCn1cc(CN2CCS(=O)(=O)N(Cc3ccc(-c4ccccc4)cc3)C(CC(C)C)C2=O)nn1 (centres undefined) | 54.1% (active)
85 | CCCCNC(=O)CSc1nc2ccc(NC(=O)CSc3nnc(COc4ccccc4C)n3C)cc2s1 | 23.6%
86 | O=C(Cn1cnc2ccccc2c1=O)NCC1COc2ccccc2O1 (centres undefined) | -0.58%
87 | CC(=O)Nc1ccc(NC(=O)C(C)OC(=O)c2ccccc2C(=O)c2ccc(Cl)c([N+](=O)[O-])c2)cc1 (centres undefined) | 13.5%
88 | COC(=O)c1cc(NC(=O)c2cccnc2)ccc1N1CCOCC1 | -22%
89 | C=CCc1cc(S(=O)(=O)c2ccc(O)c(CC=C)c2)ccc1O | 56.9% (active)
